Source: ChEMBL document CHEMBL1122721, “Synthesis and antiarrhythmic activity of new 1-[1-[2-[3-(alkylamino)-2-hydroxypropoxy]phenyl]vinyl]-1 H-imidazoles and related compounds” (J Med Chem, 1984)
“And” between values parts separate entries of the source, which are not always exact repeats. Equal entries are not always repeated.

Experiments:
Mus musculus [1] = assay: Compound was evaluated for ventricular tachycardia activity in intravenously administered mice, 3 min before aconitine infusion, at a dose of 1 mg/kg; S=significant antiarrhythmic effect; type: functional, organism-based; parameters: dose 1 mg/kg; details: Heart
Method in brief: (§1)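 Aconitine arrhythmia model in pentobarbital-anesthetized male mice (20-35 g). Test compound was given iv 3 min or po 30 min before continuous tail-vein infusion of aconitine (0.685 µg/min). Lead II ECG recorded; onset times of ventricular extrasystole (VES) and ventricular tachycardia (VT) were measured.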

Mus musculus [2] = assay: Compound was evaluated for ventricular tachycardia activity in perorally administered mice, 30 min before aconitine infusion, at a dose of 30 mg/kg; S=significant antiarrhythmic effect; type: functional, organism-based; parameters: dose 30 mg/kg; details: Heart; method in brief: as §1
[3] = target: Adrenergic receptor beta (Cavia porcellus); assay: Beta adrenergic receptor blocking activity measured by the inotropic effect was determined 1 hr after pretreament of the right atria in guinea pig
Mus musculus [4] = assay: Compound was evaluated for ventricular extrasystole activity, 3 min before aconitine infusion, at a dose of 30 mg/kg, intravenously administered in mice; S=significant antiarrhythmic effect; type: functional, organism-based; parameters: dose 30 mg/kg; details: Heart; method in brief: as §1
[5] = target: Adrenergic receptor beta (Cavia porcellus); assay: Beta adrenergic receptor blocking activity measured by the chronotropic effect was determined 1 hr after pretreatment of the right atria in guinea pig
Mus musculus [6] = assay: Compound was evaluated for ventricular extrasystole activity, 3 min before aconitine infusion, at a dose of 1 mg/kg, intravenously administered in mice; S=significant antiarrhythmic effect; type: functional, organism-based; parameters: dose 1 mg/kg; details: Heart; method in brief: as §1
Mus musculus [7] = assay: Compound was evaluated for ventricular extrasystole, 30 min before aconitine infusion, at a dose of 30 mg/kg, perorally administered in mice; S=significant antiarrhythmic effect; type: functional, organism-based; parameters: dose 30 mg/kg; details: Heart; method in brief: as §1
Cavia porcellus = species: Cavia porcellus; assay: Maximal follow rate showing the contractile frequencies of atria to electrical stimulation 10 min after incubation with right atria of guinea pig.; type: functional
Method in brief: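 Isolated right atria driven by electrical stimulation (Dawes' method). Maximal follow rate, the highest contractile frequency the atria follow, measured as an index of refractory period 10 min after incubation with compound.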

[8] = Lethal dose in mice (LD50) (following i.v. dosing); details: mouse, in vivo, iv
Mus musculus [9] = assay: Compound was evaluated for ventricular tachycardia activity in intravenously administered mice, 3 min before aconitine infusion, at a dose of 3 mg/kg; S=significant antiarrhythmic effect; type: functional, organism-based; parameters: dose 3 mg/kg; details: Heart; method in brief: as §1
Canis familiaris [10] = assay: Effect on ischemic arrhythmias was studied in dogs. 3 mg/kg was injected intravenously and percent sinus beats before compound administration, was reported.; type: functional, Canis lupus familiaris; details: route intravenous
Method in brief: (§2)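 Conscious dogs with ischemic ventricular arrhythmias persisting for 24 h after a glass bead was inserted into a coronary artery. Compound was given iv or orally. Lead II ECG recorded continuously by telemetry. Percent sinus beats taken before and after dosing, plus duration of effect (min).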

Mus musculus [11] = assay: Compound was evaluated for ventricular extrasystole activity, 30 min before aconitine infusion, at a dose of 10 mg/kg, perorally administered in mice; S=significant antiarrhythmic effect; details: Heart
Canis familiaris [12] = assay: Effect on ischemic arrhythmias was studied in dogs. 3 mg/kg was injected intravenously and percent sinus beats after compound administration, was reported.; type: functional, Canis lupus familiaris; details: route intravenous; method in brief: as §2
Canis familiaris [13] = assay: Effect on ischemic arrhythmias was studied in dogs, by glass bead method. 60 mg/kg was administered perorally and percent sinus beats after compound administration, was reported.; type: functional, Canis lupus familiaris; details: route oral
Method in brief: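 Conscious dogs; ventricular arrhythmias induced by inserting a glass bead into a coronary artery, with marked arrhythmias persisting for 24 h. Compound given orally. Lead II ECG recorded continuously by telemetry. Percent sinus beats measured before and after dosing, and duration of effect in min recorded.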

Canis familiaris [14] = assay: Effect on ischemic arrhythmias was studied in dogs, by glass bead method. 60 mg/kg was administered perorally and percent sinus beats before compound administration, was reported.; type: functional, Canis lupus familiaris; details: route oral; method in brief: as §2
Canis familiaris [15] = assay: Effect on ischemic arrhythmias was studied in dogs. 10 mg/kg was injected intravenously and percent sinus beats before compound administration, was reported.; type: functional, Canis lupus familiaris; details: route intravenous; method in brief: as §2
Mus musculus [16] = assay: Compound was evaluated for ventricular tachycardia activity in intravenously administered mice, 3 min before aconitine infusion, at a dose of 10 mg/kg; S=significant antiarrhythmic effect; type: functional, organism-based; parameters: dose 10 mg/kg; details: Heart; method in brief: as §1
Mus musculus [17] = assay: Compound was evaluated for ventricular extrasystole activity, 3 min before aconitine infusion, at a dose of 10 mg/kg, intravenously administered in mice; S=significant antiarrhythmic effect; type: functional, organism-based; parameters: dose 10 mg/kg; details: Heart; method in brief: as §1
Canis familiaris [18] = assay: Effect on ischemic arrhythmias was studied in dogs. 10 mg/kg was injected intravenously and percent sinus beats after compound administration, was reported.; type: functional, Canis lupus familiaris; details: route intravenous; method in brief: as §2
Canis familiaris [19] = assay: Effect on ischemic arrhythmias was studied in dogs, by glass bead method. 10 mg/kg was administered perorally and percent sinus beats before compound administration, was reported.; type: functional, Canis lupus familiaris; details: route oral; method in brief: as §2
Mus musculus [20] = assay: Compound was evaluated for ventricular extrasystole, 30 min before aconitine infusion, at a dose of 10 mg/kg, perorally administered in mice; S=significant antiarrhythmic effect; type: functional, organism-based; parameters: dose 10 mg/kg; details: Heart; method in brief: as §1
Mus musculus [21] = assay: Compound was evaluated for ventricular tachycardia activity in perorally administered mice, 30 min before aconitine infusion, at a dose of 10 mg/kg; S=significant antiarrhythmic effect; type: functional, organism-based; parameters: dose 10 mg/kg; details: Heart; method in brief: as §1
Canis familiaris [22] = species: Canis familiaris; assay: Duration of ischemic arrhythmias in dogs determined in minutes.
Canis familiaris [23] = assay: Effect on ischemic arrhythmias was studied in dogs, by glass bead method. 10 mg/kg was administered perorally and percent sinus beats after compound administration, was reported.; type: functional, Canis lupus familiaris; details: route oral; method in brief: as §2
Mus musculus [24] = assay: Compound was evaluated for ventricular extrasystole, 3 min before aconitine infusion, at a dose of 3 mg/kg, intravenously administered in mice; S=significant antiarrhythmic effect; details: Heart
Mus musculus [25] = assay: Compound was evaluated for ventricular extrasystole activity, 3 min before aconitine infusion, at a dose of 3 mg/kg, intravenously administered in mice; S=significant antiarrhythmic effect; type: functional, organism-based; parameters: dose 3 mg/kg; details: Heart; method in brief: as §1

Compound | Activity (Mus musculus [1]) | Activity (Mus musculus [2]) | pA2 [3] | pA2 [5] | Activity (Mus musculus [7]) | Decrease (Cavia porcellus) [%] | LD50 [8] [mg/kg] | Activity (Mus musculus [9]) | Sinus beats (Canis familiaris [10]) [%] | Sinus beats (Canis familiaris [12]) [%] | Activity (Mus musculus [21]) | other results
C=C(c1c(C)ccc(Cl)c1OCC(O)CNC(C)C)n1ccnc1 (configuration not stated) | Anti-arrhythmic | Anti-arrhythmic | 5.55 | 5.67 | – | – | – | – | – | – | – | Activity (Mus musculus [4]): Anti-arrhythmic
C=C(c1c(C)c(C)cc(Cl)c1OCC(O)CNC(C)C)n1ccnc1 (configuration not stated) | Anti-arrhythmic | Anti-arrhythmic | 5.96 | 5.04 | Anti-arrhythmic | 29.8 | 15.5 | – | – | – | – | Activity (Mus musculus [6]): Anti-arrhythmic
C=C(c1cc(Cl)ccc1OCC(O)CNC(C)(C)C)n1cccn1 (configuration not stated) | – | – | 6.99 | 6.9 | – | 45.7 | 32.5 | Anti-arrhythmic | 1.8 | 14.3 | – | Activity (Mus musculus [11]): Anti-arrhythmic
C=C[C@H]1CN2CC[C@H]1C[C@@H]2[C@@H](O)c1ccnc2ccc(OC)cc12 [QUINIDINE] | – | Anti-arrhythmic | – | – | Anti-arrhythmic | 26.4 | – | – | – | – | – | Sinus beats (Canis familiaris [13]): 58.3%; Sinus beats (Canis familiaris [14]): 4.2%; Sinus beats (Canis familiaris [15]): 14.1%; Activity (Mus musculus [16]): Anti-arrhythmic; Activity (Mus musculus [17]): Anti-arrhythmic; Sinus beats (Canis familiaris [18]): 74.1%
CC(C)N(CCC(C(N)=O)(c1ccccc1)c1ccccn1)C(C)C (configuration not stated) [DISOPYRAMIDE] | – | Anti-arrhythmic | – | – | Anti-arrhythmic | 15.7 | 30 | – | – | – | – | Sinus beats (Canis familiaris [13]): 66.2%; Sinus beats (Canis familiaris [14]): 10.1%; Sinus beats (Canis familiaris [15]): 22.4%; Activity (Mus musculus [16]): Anti-arrhythmic; Activity (Mus musculus [17]): Anti-arrhythmic; Sinus beats (Canis familiaris [18]): 88.4%
C=C(c1c(Cl)ccc(Cl)c1OCC(O)CNCC(C)C)n1ccnc1 (configuration not stated) | Anti-arrhythmic | – | 5.81 | 4.89 | – | 34.9 | – | – | 6.5 | 94.5 | Anti-arrhythmic | Sinus beats (Canis familiaris [19]): 9.9%; Activity (Mus musculus [6]): Anti-arrhythmic; Activity (Mus musculus [20]): Anti-arrhythmic; Duration (Canis familiaris [22]): 60 min and 180 min; Sinus beats (Canis familiaris [23]): 44.8%
C=C(c1ccc(Cl)c(Cl)c1OCC(O)CNC(C)C)n1ccnc1 (configuration not stated) | – | – | 4.9 | 4.52 | – | – | – | Anti-arrhythmic | – | – | – | Activity (Mus musculus [24]): Anti-arrhythmic
C=C(c1c(Cl)ccc(Cl)c1OCC(O)CNC(C)C)n1ccnc1 (configuration not stated) | – | – | 5.29 | 4.86 | – | 45.7 | – | Anti-arrhythmic | 5.8 | 88.9 | Anti-arrhythmic | Sinus beats (Canis familiaris [19]): 9.3%; Sinus beats (Canis familiaris [23]): 69.3%; Activity (Mus musculus [24]): Anti-arrhythmic
C=C(c1c(C)ccc(Cl)c1OCC(O)CNC(C)(C)C)n1ccnc1 (configuration not stated) | – | – | 5.77 | 5.04 | – | 49.8 | 29.5 | Anti-arrhythmic | 11.7 | 59.1 | Anti-arrhythmic | Activity (Mus musculus [20]): Anti-arrhythmic; Duration (Canis familiaris [22]): 30 min; Activity (Mus musculus [25]): Anti-arrhythmic
